Reference: ChEMBL document CHEMBL1142210, “Plasmid-mediated KPC-2 in a Klebsiella pneumoniae isolate from China” (2007)
≈ marks a conversion by molar mass, not a printed value.

Columns and labels:
Assay type in all cases: functional
Escherichia coli [1] = assay: Antimicrobial activity against Escherichia coli DH5-alpha with pYW2 expressing KPC2 and TEM1 gene by agar dilution method; conditions: DH5alpha
Outline: (§1)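 Agar dilution MIC testing run per CLSI (formerly NCCLS) guidelines. Where an agent was combined with clavulanic acid, the clavulanic acid was held at a fixed 4 μg/ml.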

Klebsiella pneumoniae = assay: Antimicrobial activity against carbapenem-resistant Klebsiella pneumoniae ZR01 from patient sputum by agar dilution method; outline: as §1
Escherichia coli [2] = assay: Antimicrobial activity against Escherichia coli DH5-alpha with pGEM-T EASY expressing TEM1 gene by agar dilution method; conditions: DH5alpha; outline: as §1
Escherichia coli [3] = assay: Antimicrobial activity against Escherichia coli DH5alpha by agar dilution method; outline: as §1
Escherichia coli [4] = assay: Antimicrobial activity against Escherichia coli DH5-alpha pYW1 transformants expressing KPC2 gene by agar dilution method; conditions: DH5alpha; outline: as §1

| Compound | MIC (Escherichia coli [1]) | MIC (Klebsiella pneumoniae) | MIC (Escherichia coli [2]) | MIC (Escherichia coli [3]) | MIC (Escherichia coli [4]) |
| --- | --- | --- | --- | --- | --- |
| NCC[C@H](O)C(=O)N[C@@H]1C[C@H](N)[C@@H](O[C@H]2O[C@H](CN)[C@@H](O)[C@H](O)[C@H]2O)[C@H](O)[C@H]1O[C@H]1O[C@H](CO)[C@@H](O)[C@H](N)[C@H]1O [AMIKACIN] | 1 µg/mL (≈ 1.71 µM) | > 256 µg/mL | 1 µg/mL (≈ 1.71 µM) | 1 µg/mL (≈ 1.71 µM) | 1 µg/mL (≈ 1.71 µM) |
| C[C@H]1[C@H](NC(=O)/C(=N\OC(C)(C)C(=O)O)c2csc(N)n2)C(=O)N1S(=O)(=O)O [AZTREONAM] | 64 µg/mL (≈ 147 µM) | > 256 µg/mL | – | – | 32 µg/mL (≈ 73.5 µM) |
| CO/N=C(\C(=O)N[C@@H]1C(=O)N2C(C(=O)[O-])=C(C[N+]3(C)CCCC3)CS[C@H]12)c1csc(N)n1 [CEFEPIME] | – | > 256 µg/mL | 0.125 µg/mL (≈ 0.26 µM) | 0.032 µg/mL (≈ 0.0666 µM) | 2 µg/mL (≈ 4.16 µM) |
| CO/N=C(\C(=O)N[C@@H]1C(=O)N2C(C(=O)O)=C(COC(C)=O)CS[C@H]12)c1csc(N)n1 [CEFOTAXIME] | 32 µg/mL (≈ 70.3 µM) | > 256 µg/mL | 0.094 µg/mL (≈ 0.206 µM) | 0.094 µg/mL (≈ 0.206 µM) | 4 µg/mL (≈ 8.78 µM) |
| CC(C)(O/N=C(\C(=O)N[C@@H]1C(=O)N2C(C(=O)[O-])=C(C[n+]3ccccc3)CS[C@H]12)c1csc(N)n1)C(=O)O [CEFTAZIDIME] | 32 µg/mL (≈ 58.5 µM) | > 256 µg/mL | 0.5 µg/mL (≈ 0.915 µM) | 0.25 µg/mL (≈ 0.457 µM) | 4 µg/mL (≈ 7.32 µM) |
| CO/N=C(\C(=O)N[C@@H]1C(=O)N2C(C(=O)O)=C(CSc3nc(=O)c(O)nn3C)CS[C@H]12)c1csc(N)n1 [CEFTRIAXONE] | 64 µg/mL (≈ 115 µM) | > 256 µg/mL | 0.094 µg/mL (≈ 0.169 µM) | 0.094 µg/mL (≈ 0.169 µM) | 8 µg/mL (≈ 14.4 µM) |
| O=C(O)c1cn(C2CC2)c2cc(N3CCNCC3)c(F)cc2c1=O [CIPROFLOXACIN] | – | > 32 µg/mL | – | – | – |
| C[C@@H](O)[C@H]1C(=O)N2C(C(=O)O)=C(S[C@@H]3CN[C@H](C(=O)Nc4cccc(C(=O)O)c4)C3)[C@H](C)[C@H]12 [ERTAPENEM] | 2 µg/mL (≈ 4.21 µM) | > 256 µg/mL | 0.012 µg/mL (≈ 0.0252 µM) | 0.008 µg/mL (≈ 0.0168 µM) | 0.5 µg/mL (≈ 1.05 µM) |
| C[C@@H](O)[C@H]1C(=O)N2C(C(=O)O)=C(SCCNC=N)C[C@H]12 [IMIPENEM ANHYDROUS] | 8 µg/mL (≈ 26.7 µM) | > 32 µg/mL | – | – | 4 µg/mL (≈ 13.4 µM) |
| C[C@@H](O)[C@H]1C(=O)N2C(C(=O)O)=C(S[C@@H]3CN[C@H](C(=O)N(C)C)C3)[C@H](C)[C@H]12 [MEROPENEM] | 4 µg/mL (≈ 10.4 µM) | > 32 µg/mL | 0.06 µg/mL (≈ 0.156 µM) | 0.06 µg/mL (≈ 0.156 µM) | 4 µg/mL (≈ 10.4 µM) |
| CO[C@H]1/C=C/O[C@@]2(C)Oc3c(C)c(O)c4c(O)c(c(/C=N/N5CCN(C)CC5)c(O)c4c3C2=O)NC(=O)/C(C)=C\C=C\[C@H](C)[C@H](O)[C@@H](C)[C@@H](O)[C@@H](C)[C@H](OC(C)=O)[C@@H]1C [RIFAMPIN] | 16 µg/mL (≈ 19.4 µM) | 16 µg/mL (≈ 19.4 µM) | 16 µg/mL (≈ 19.4 µM) | 16 µg/mL (≈ 19.4 µM) | 16 µg/mL (≈ 19.4 µM) |
| COLISTIN | 0.5 µg/mL | 0.5 µg/mL | 0.5 µg/mL | 0.5 µg/mL | 0.5 µg/mL |
| POLYMYXIN B | 1 µg/mL | 2 µg/mL | 1 µg/mL | 1 µg/mL | 1 µg/mL |
